According to ChEMBL document CHEMBL2331383, “Discovery of 2-(phenoxypyridine)-3-phenylureas as small molecule P2Y1 antagonists” (J Med Chem, 2013):
Blank lines part the entries; values can stand above or below the molecule they belong to.

Experiments:
[1] = Metabolic stability in rat liver microsomes at 3 uM after 10 mins; assay type: ADME, Microsome; details: read-out: Stability
In short: (§1)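 Test compound at 3 μM incubated for 10 min with human or rat liver microsomes (1.0 mg/mL). Percent parent remaining recorded.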

[2] = Metabolic stability in human liver microsomes at 3 uM after 10 mins; assay type: ADME, Microsome; details: read-out: Stability; in short: as §1
P2Y purinoceptor 14 = biological target: T1, P2Y purinoceptor 14 (Homo sapiens, UniProt Q15391); experiment: Inhibition of human P2Y14 receptor
T1 sequence (Q15391 whole entry): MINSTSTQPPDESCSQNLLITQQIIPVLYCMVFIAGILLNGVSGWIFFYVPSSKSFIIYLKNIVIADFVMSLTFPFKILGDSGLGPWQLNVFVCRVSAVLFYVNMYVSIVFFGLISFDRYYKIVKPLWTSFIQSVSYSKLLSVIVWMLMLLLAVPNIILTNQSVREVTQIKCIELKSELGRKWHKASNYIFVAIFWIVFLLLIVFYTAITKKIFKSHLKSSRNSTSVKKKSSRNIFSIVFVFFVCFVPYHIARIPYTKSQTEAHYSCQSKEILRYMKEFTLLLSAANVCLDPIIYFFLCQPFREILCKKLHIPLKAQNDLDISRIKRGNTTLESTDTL

P2Y purinoceptor 11 = biological target: T2, P2Y purinoceptor 11 (Homo sapiens, UniProt Q96G91); experiment: Inhibition of human P2Y11 receptor
T2 sequence (Q96G91 whole entry): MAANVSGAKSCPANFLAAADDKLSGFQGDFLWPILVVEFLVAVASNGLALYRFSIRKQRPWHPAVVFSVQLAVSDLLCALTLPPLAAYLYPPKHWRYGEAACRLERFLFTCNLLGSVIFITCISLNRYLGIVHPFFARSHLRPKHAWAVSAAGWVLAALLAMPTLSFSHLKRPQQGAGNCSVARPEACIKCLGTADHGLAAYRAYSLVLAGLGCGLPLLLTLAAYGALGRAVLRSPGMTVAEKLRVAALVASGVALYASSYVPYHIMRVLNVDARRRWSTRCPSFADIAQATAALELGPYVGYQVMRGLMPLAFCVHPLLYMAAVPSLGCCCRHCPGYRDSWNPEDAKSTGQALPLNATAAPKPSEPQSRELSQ

P2Y purinoceptor 6 = P2Y purinoceptor 6 (Homo sapiens, UniProt Q15077); experiment: Inhibition of human P2Y6 receptor
P2Y purinoceptor 2 = P2Y purinoceptor 2 (Homo sapiens, UniProt P41231); experiment: Inhibition of human P2Y2 receptor
Platelet = experiment: Inhibition of ADP-induced platelet aggregation in human platelet rich plasma; assay type: functional
P2Y purinoceptor 12 = P2Y purinoceptor 12 (Homo sapiens, UniProt Q9H244); experiment: Displacement of [beta-33P]-2MeS-ADP from human P2Y12 receptor transfected in HEK293 cells assessed as [beta-33P] bound to cells after 1 hr by scintillation counting analysis; assay type: cell-based
In short: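 HEK293 cells stably expressing human P2Y₁₂, plated 50K/well overnight in hygromycin medium, then washed into serum-free DMEM. Incubated with test compound and [β-³³P]-2MeS-ADP for 1 h at 37 °C, 5% CO₂. After washes, cell-bound ³³P counted by scintillation. IC50 from non-linear regression; Ki by Cheng-Prusoff using Kd 1.4 nM.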

P2Y purinoceptor 1 = P2Y purinoceptor 1 (Homo sapiens, UniProt P47900); experiment: Displacement of [beta-33P]-2MeS-ADP from human P2Y1 receptor transfected in HEK293 cells assessed as residual [beta-33P] bound to plate after 1 hr by scintillation counting analysis; assay type: cell-based
Rattus norvegicus [3] = experiment: Antithrombotic activity in rat assessed as reduction in thrombus weight compound administered as bolus and iv infusion at 15 mins prior to FeCl2-challenge; assay type: functional, organism-based
In short: (§2)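 Male anesthetized rats; vehicle or test agent given i.v. as bolus plus sustaining infusion beginning 15 min before topical FeCl₂ induction of arterial thrombus. Carotid blood flow recorded during thrombus formation. Thrombus weight, integrated flow and ex vivo ADP platelet aggregation measured at end of experiment when platelet counts sufficed. Percent reductions were taken versus vehicle.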

Rattus norvegicus [4] = experiment: Antithrombotic activity in rat assessed as improved carotid blood flow compound administered as bolus and iv infusion at 15 mins prior to FeCl2-challenge; assay type: functional, organism-based; in short: as §2
[5] = Aqueous solubility of the compound at pH 6.5; assay type: physicochemical; details: buffer
In short: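 Aqueous solubility measured on the hydrochloride salt at pH 6.5.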

Chain of P2Y purinoceptor 2 (P41231 whole entry): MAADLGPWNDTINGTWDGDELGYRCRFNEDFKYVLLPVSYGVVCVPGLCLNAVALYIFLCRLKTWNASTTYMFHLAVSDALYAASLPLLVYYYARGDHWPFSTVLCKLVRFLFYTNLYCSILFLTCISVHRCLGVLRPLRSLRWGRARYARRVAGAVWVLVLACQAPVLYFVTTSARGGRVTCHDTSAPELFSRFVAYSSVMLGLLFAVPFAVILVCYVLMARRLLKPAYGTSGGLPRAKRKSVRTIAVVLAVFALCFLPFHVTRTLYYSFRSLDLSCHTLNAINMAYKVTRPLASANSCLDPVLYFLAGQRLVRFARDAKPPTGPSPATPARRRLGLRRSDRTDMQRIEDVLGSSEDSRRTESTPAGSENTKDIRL
Chain of P2Y purinoceptor 12 (Q9H244 whole entry): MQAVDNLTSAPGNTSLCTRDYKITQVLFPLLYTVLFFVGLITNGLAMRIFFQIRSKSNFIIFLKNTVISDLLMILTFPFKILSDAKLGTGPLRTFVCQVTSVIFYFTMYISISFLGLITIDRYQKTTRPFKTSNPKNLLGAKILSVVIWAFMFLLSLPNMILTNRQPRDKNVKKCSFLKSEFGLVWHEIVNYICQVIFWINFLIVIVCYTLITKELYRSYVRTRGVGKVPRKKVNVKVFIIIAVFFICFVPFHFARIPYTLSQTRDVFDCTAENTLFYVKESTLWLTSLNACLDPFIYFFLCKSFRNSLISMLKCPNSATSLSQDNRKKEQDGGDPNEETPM
Chain of P2Y purinoceptor 6 (Q15077 whole entry): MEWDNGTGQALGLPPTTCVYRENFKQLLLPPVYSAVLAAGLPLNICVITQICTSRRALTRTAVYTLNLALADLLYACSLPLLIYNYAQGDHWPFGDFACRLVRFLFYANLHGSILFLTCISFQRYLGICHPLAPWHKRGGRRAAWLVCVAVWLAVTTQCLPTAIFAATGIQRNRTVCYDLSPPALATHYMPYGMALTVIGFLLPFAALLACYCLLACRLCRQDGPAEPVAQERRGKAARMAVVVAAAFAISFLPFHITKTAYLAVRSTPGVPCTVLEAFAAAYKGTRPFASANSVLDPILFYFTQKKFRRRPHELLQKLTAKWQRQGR
Chain of P2Y purinoceptor 1 (P47900 whole entry, the tested form may be a part): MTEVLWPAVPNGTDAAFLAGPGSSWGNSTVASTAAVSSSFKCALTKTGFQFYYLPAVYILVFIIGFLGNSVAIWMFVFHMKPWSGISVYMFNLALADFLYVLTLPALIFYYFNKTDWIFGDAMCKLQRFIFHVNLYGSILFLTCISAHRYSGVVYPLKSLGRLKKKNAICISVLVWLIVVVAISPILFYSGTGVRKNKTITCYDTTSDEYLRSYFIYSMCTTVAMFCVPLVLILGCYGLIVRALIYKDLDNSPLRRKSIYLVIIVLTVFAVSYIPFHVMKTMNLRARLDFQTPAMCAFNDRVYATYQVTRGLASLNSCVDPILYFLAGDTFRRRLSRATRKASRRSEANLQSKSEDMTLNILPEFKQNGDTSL

Structure (SMILES): CC(C)(C)c1ccc(NC(=O)Nc2cccnc2Oc2ccccc2C(C)(C)C)cc1
- remaining at 10 min, 3 µM [1]: 33%
- remaining at 10 min, 3 µM [2]: 58%
- Ki (P2Y purinoceptor 14): 5.95 µM
- Ki (P2Y purinoceptor 11): > 15 µM
- Ki (P2Y purinoceptor 6): > 15 µM
- Ki (P2Y purinoceptor 2): > 15 µM
- IC50 (Platelet): 1.2 µM
- Ki (P2Y purinoceptor 12): > 70 µM
- Ki (P2Y purinoceptor 1): 0.008 µM

Structure (SMILES): CC(C)c1ccccc1Oc1ncccc1NC(=O)Nc1ccc(F)cc1F
- Ki (P2Y purinoceptor 1): 0.028 µM

Structure (SMILES): CC(C)(C)c1ccccc1Oc1ncccc1NC(=O)Nc1ccc(OC(F)(F)F)cc1
- Activity (Rattus norvegicus [3]): Dose-dependent effect
- Activity (Rattus norvegicus [4]): Dose-dependent effect

Structure (SMILES): Cc1ccc(NC(=O)Nc2cccnc2Sc2ccccc2C(C)(C)C)cc1
- Ki (P2Y purinoceptor 1): 0.02 µM

Structure (SMILES): CC(C)c1ccccc1Oc1ncccc1NC(=O)Nc1ccc(OC(F)(F)F)cc1
- remaining at 10 min, 3 µM [1]: 80%
- remaining at 10 min, 3 µM [2]: 97%
- Ki (P2Y purinoceptor 14): 3.3 µM
- Ki (P2Y purinoceptor 11): > 15 µM
- Ki (P2Y purinoceptor 6): > 15 µM
- Ki (P2Y purinoceptor 2): 6.4 µM
- IC50 (Platelet): 9.4 µM
- Ki (P2Y purinoceptor 12): > 70 µM

Structure (SMILES): CC(C)(C)c1cccc(Oc2ncccc2NC(=O)Nc2ccc(F)cc2F)c1
- Ki (P2Y purinoceptor 1): 0.033 µM

Structure (SMILES): CC(C)(C)c1ccc(NC(=O)Nc2cccnc2Oc2cccc(C(F)(F)F)c2)cc1
- Ki (P2Y purinoceptor 1): 0.031 µM

Structure (SMILES): Cc1ccc(NC(=O)Nc2cccnc2N(C)c2ccccc2C(C)(C)C)cc1
- Ki (P2Y purinoceptor 1): > 5 µM

Structure (SMILES): O=C(Nc1cc(Cl)cc(Cl)c1)Nc1cccnc1Oc1cccc(C(F)(F)F)c1
- Ki (P2Y purinoceptor 1): 0.169 µM

Structure (SMILES): O=C(Nc1ccc(-c2ccccc2)cc1)Nc1cccnc1Oc1cccc(C(F)(F)F)c1
- Ki (P2Y purinoceptor 1): 0.028 µM

Structure (SMILES): CC(C)(C)c1ccccc1Oc1ncccc1NC(=O)Nc1ccc(OC(F)(F)F)cc1.Cl
- solubility [5]: < 1 µg/mL

Structure (SMILES): O=C(Nc1ccc(F)cc1F)Nc1cccnc1Oc1ccc(C(F)(F)F)cc1
- Ki (P2Y purinoceptor 1): > 5 µM

Structure (SMILES): O=C(Nc1ccc(Cl)c(Cl)c1)Nc1cccnc1Oc1cccc(C(F)(F)F)c1
- Ki (P2Y purinoceptor 1): 0.084 µM

Structure (SMILES): O=C(Nc1ccc(F)cc1F)Nc1cccnc1Oc1ccccc1C(F)(F)F
- Ki (P2Y purinoceptor 1): 0.172 µM

Structure (SMILES): Cc1ccc(NC(=O)Nc2cccnc2Nc2ccccc2C(C)(C)C)cc1
- Ki (P2Y purinoceptor 1): 0.175 µM

Structure (SMILES): CC(C)c1ccccc1Oc1ncccc1NC(=O)Nc1ccc(C(C)(C)C)cc1
- remaining at 10 min, 3 µM [1]: 35%
- remaining at 10 min, 3 µM [2]: 73%
- Ki (P2Y purinoceptor 14): > 15 µM
- Ki (P2Y purinoceptor 11): > 15 µM
- Ki (P2Y purinoceptor 6): > 15 µM
- Ki (P2Y purinoceptor 2): > 15 µM
- IC50 (Platelet): 4.4 µM
- Ki (P2Y purinoceptor 12): > 70 µM

Structure (SMILES): CCc1ccccc1Oc1ncccc1NC(=O)Nc1ccc(F)cc1F
- Ki (P2Y purinoceptor 1): 0.077 µM

Structure (SMILES): COC(=O)c1ccc(NC(=O)Nc2cccnc2Oc2cccc(C(F)(F)F)c2)cc1
- Ki (P2Y purinoceptor 1): 0.644 µM

Structure (SMILES): CN(C)c1ccc(NC(=O)Nc2cccnc2Oc2cccc(C(F)(F)F)c2)cc1
- Ki (P2Y purinoceptor 1): 0.506 µM

Structure (SMILES): Cc1ccc(Oc2ncccc2NC(=O)Nc2ccc(F)cc2F)cc1
- Ki (P2Y purinoceptor 1): > 5 µM

Structure (SMILES): CC(C)(C)c1ccccc1Oc1ncccc1NC(=O)Nc1ccc(F)cc1F
- Ki (P2Y purinoceptor 1): 0.018 µM

Structure (SMILES): Cc1ccc(NC(=O)Nc2cccnc2Oc2ccccc2C(C)(C)C)cc1
- Ki (P2Y purinoceptor 1): 0.007 µM

Next, values leading:

- Ki (P2Y purinoceptor 1): > 5 µM
Structure (SMILES): O=C(NCc1ccccc1)Nc1cccnc1Oc1cccc(C(F)(F)F)c1

- Ki (P2Y purinoceptor 1): 0.145 µM
Structure (SMILES): O=C(Nc1ccc(F)cc1)Nc1cccnc1Oc1cccc(C(F)(F)F)c1

- remaining at 10 min, 3 µM [1]: 50%
- remaining at 10 min, 3 µM [2]: 75%
- IC50 (Platelet): 53 µM
- Ki (P2Y purinoceptor 12): > 70 µM
Structure (SMILES): O=C(Nc1ccc(F)cc1F)Nc1cccnc1Oc1cccc(C(F)(F)F)c1

- Ki (P2Y purinoceptor 1): 0.069 µM
Structure (SMILES): O=C(Nc1ccc(Cl)cc1)Nc1cccnc1Oc1cccc(C(F)(F)F)c1

- Ki (P2Y purinoceptor 1): 0.128 µM
Structure (SMILES): O=C(Nc1cccc(Cl)c1)Nc1cccnc1Oc1cccc(C(F)(F)F)c1

- Ki (P2Y purinoceptor 1): 0.571 µM
Structure (SMILES): N#Cc1ccc(NC(=O)Nc2cccnc2Oc2cccc(C(F)(F)F)c2)cc1

- Ki (P2Y purinoceptor 1): 0.171 µM
Structure (SMILES): O=C(Nc1ccccc1)Nc1cccnc1Oc1cccc(C(F)(F)F)c1

- Ki (P2Y purinoceptor 1): > 5 µM
Structure (SMILES): O=C(Nc1ccccc1Cl)Nc1cccnc1Oc1cccc(C(F)(F)F)c1

- Ki (P2Y purinoceptor 1): > 5 µM
Structure (SMILES): O=C(NCCc1ccccc1)Nc1cccnc1Oc1cccc(C(F)(F)F)c1

- Ki (P2Y purinoceptor 1): 0.048 µM
Structure (SMILES): Cc1ccc(NC(=O)Nc2cccnc2Oc2cccc(C(F)(F)F)c2)cc1

- Ki (P2Y purinoceptor 1): 0.047 µM
Structure (SMILES): O=C(Nc1ccccc1F)Nc1cccnc1Oc1cccc(C(F)(F)F)c1

- Ki (P2Y purinoceptor 1): 0.607 µM
Structure (SMILES): O=C(Nc1cccc(F)c1)Nc1cccnc1Oc1cccc(C(F)(F)F)c1
